Test system: HEK-293T
Experiment: Multiplex assay against HEK293T
Assay type: toxicity, cell-based
Details: human
Procedure, shortened: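 With compound added, live cells were imaged on a CQ1 microscope at 37°C and 5% CO2; staining with Hoechst33342, BioTracker Green Microtubule Cytoskeleton Dye, MitoTracker Red and Annexin V Alexa Fluor 680 had been done at seeding. The CellPathfinder machine-learning gating scheme split cells into Hoechst high-intensity objects or normal cells, normal cells into healthy, pyknosed or fragmented nuclei, and pyknosed cells into mitotic or apoptotic. The tubulin, mitochondrial-mass and membrane-permeability phenotypes are per cents of healthy-nucleus cells.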

[1] = 12 h, 1 µM, compound concentration 1 uM, replicate 1
[2] = 12 h, 1 µM, compound concentration 1 uM, replicate 2
[3] = 12 h, 10 µM, compound concentration 10 uM, replicate 1
[4] = 12 h, 10 µM, compound concentration 10 uM, replicate 2
[5] = 24 h, 1 µM, compound concentration 1 uM, replicate 1
[6] = 24 h, 1 µM, compound concentration 1 uM, replicate 2
[7] = 24 h, 10 µM, compound concentration 10 uM, replicate 1
[8] = 24 h, 10 µM, compound concentration 10 uM, replicate 2
[9] = 48 h, 1 µM, compound concentration 1 uM, replicate 1
[10] = 48 h, 1 µM, compound concentration 1 uM, replicate 2
[11] = 48 h, 10 µM, compound concentration 10 uM, replicate 1
[12] = 48 h, 10 µM, compound concentration 10 uM, replicate 2

CCCCC1=NC2(CCCC2)C(=O)N1Cc1ccc(-c2ccccc2-c2nnn[nH]2)cc1 [IRBESARTAN]
Population Apoptotic (%) [1]: 24%
Population Fragmented Nuclei (%) [1]: 9%
Population Healthy Nuclei (%) [1]: 79%
Population Hoechst High Intensity Objects (%) [1]: 9%
Population Membrane Permeable-Phenotype (%) [1]: 0%
Population Mitochondria Different-Phenotype (%) [1]: 34%
Population Mitotic Cells (%) [1]: 75%
Population Normal (%) [1]: 91%
Population Pyknosed Nuclei (%) [1]: 10%
Population Tubulin-Different-Phenotype (%) [1]: 17%
Total Cell Count [1]: 500
Population Apoptotic (%) [2]: 28%
Population Fragmented Nuclei (%) [2]: 8%
Population Healthy Nuclei (%) [2]: 78%
Population Hoechst High Intensity Objects (%) [2]: 4%
Population Mitochondria Different-Phenotype (%) [2]: 63%
Population Mitotic Cells (%) [2]: 71%
Population Normal (%) [2]: 95%
Population Pyknosed Nuclei (%) [2]: 12%
Population Tubulin-Different-Phenotype (%) [2]: 20%
Total Cell Count [2]: 353
Population Apoptotic (%) [3]: 50%
Population Fragmented Nuclei (%) [3]: 7%
Population Healthy Nuclei (%) [3]: 70%
Population Hoechst High Intensity Objects (%) [3]: 5%
Population Membrane Permeable-Phenotype (%) [3]: 2%
Population Mitochondria Different-Phenotype (%) [3]: 46%
Population Mitotic Cells (%) [3]: 50%
Population Normal (%) [3]: 94%
Population Pyknosed Nuclei (%) [3]: 22%
Population Tubulin-Different-Phenotype (%) [3]: 50%
Total Cell Count [3]: 219
Population Apoptotic (%) [4]: 56%
Population Fragmented Nuclei (%) [4]: 6%
Population Healthy Nuclei (%) [4]: 78%
Population Hoechst High Intensity Objects (%) [4]: 13%
Population Membrane Permeable-Phenotype (%) [4]: 0%
Population Mitochondria Different-Phenotype (%) [4]: 66%
Population Mitotic Cells (%) [4]: 43%
Population Normal (%) [4]: 86%
Population Pyknosed Nuclei (%) [4]: 15%
Population Tubulin-Different-Phenotype (%) [4]: 33%
Total Cell Count [4]: 351
Population Apoptotic (%) [5]: 31%
Population Fragmented Nuclei (%) [5]: 9%
Population Healthy Nuclei (%) [5]: 79%
Population Hoechst High Intensity Objects (%) [5]: 4%
Population Membrane Permeable-Phenotype (%) [5]: 0%
Population Mitochondria Different-Phenotype (%) [5]: 24%
Population Mitotic Cells (%) [5]: 68%
Population Normal (%) [5]: 95%
Population Pyknosed Nuclei (%) [5]: 10%
Population Tubulin-Different-Phenotype (%) [5]: 15%
Total Cell Count [5]: 625
Population Apoptotic (%) [6]: 34%
Population Healthy Nuclei (%) [6]: 80%
Population Hoechst High Intensity Objects (%) [6]: 7%
Population Mitochondria Different-Phenotype (%) [6]: 45%
Population Mitotic Cells (%) [6]: 65%
Population Normal (%) [6]: 92%
Population Pyknosed Nuclei (%) [6]: 9%
Population Tubulin-Different-Phenotype (%) [6]: 14%
Total Cell Count [6]: 456
Population Apoptotic (%) [7]: 27%
Population Fragmented Nuclei (%) [7]: 6%
Population Healthy Nuclei (%) [7]: 77%
Population Hoechst High Intensity Objects (%) [7]: 3%
Population Membrane Permeable-Phenotype (%) [7]: 1%
Population Mitochondria Different-Phenotype (%) [7]: 37%
Population Mitotic Cells (%) [7]: 72%
Population Normal (%) [7]: 96%
Population Pyknosed Nuclei (%) [7]: 15%
Population Tubulin-Different-Phenotype (%) [7]: 32%
Total Cell Count [7]: 287
Population Apoptotic (%) [8]: 41%
Population Fragmented Nuclei (%) [8]: 11%
Population Hoechst High Intensity Objects (%) [8]: 10%
Population Membrane Permeable-Phenotype (%) [8]: 0%
Population Mitochondria Different-Phenotype (%) [8]: 49%
Population Mitotic Cells (%) [8]: 58%
Population Normal (%) [8]: 89%
Population Pyknosed Nuclei (%) [8]: 11%
Population Tubulin-Different-Phenotype (%) [8]: 22%
Total Cell Count [8]: 434
Population Apoptotic (%) [9]: 29%
Population Fragmented Nuclei (%) [9]: 11%
Population Healthy Nuclei (%) [9]: 81%
Population Hoechst High Intensity Objects (%) [9]: 3%
Population Membrane Permeable-Phenotype (%) [9]: 0%
Population Mitochondria Different-Phenotype (%) [9]: 21%
Population Mitotic Cells (%) [9]: 70%
Population Normal (%) [9]: 96%
Population Pyknosed Nuclei (%) [9]: 7%
Population Tubulin-Different-Phenotype (%) [9]: 15%
Total Cell Count [9]: 958
Population Apoptotic (%) [10]: 23%
Population Fragmented Nuclei (%) [10]: 9%
Population Healthy Nuclei (%) [10]: 84%
Population Hoechst High Intensity Objects (%) [10]: 2%
Population Membrane Permeable-Phenotype (%) [10]: 1%
Population Mitochondria Different-Phenotype (%) [10]: 19%
Population Mitotic Cells (%) [10]: 76%
Population Normal (%) [10]: 97%
Population Pyknosed Nuclei (%) [10]: 6%
Population Tubulin-Different-Phenotype (%) [10]: 8%
Total Cell Count [10]: 705
Population Apoptotic (%) [11]: 25%
Population Fragmented Nuclei (%) [11]: 15%
Population Healthy Nuclei (%) [11]: 75%
Population Hoechst High Intensity Objects (%) [11]: 1%
Population Membrane Permeable-Phenotype (%) [11]: 0%
Population Mitochondria Different-Phenotype (%) [11]: 21%
Population Mitotic Cells (%) [11]: 75%
Population Normal (%) [11]: 98%
Population Pyknosed Nuclei (%) [11]: 9%
Population Tubulin-Different-Phenotype (%) [11]: 15%
Total Cell Count [11]: 473
Population Apoptotic (%) [12]: 46%
Population Fragmented Nuclei (%) [12]: 12%
Population Healthy Nuclei (%) [12]: 80%
Population Hoechst High Intensity Objects (%) [12]: 3%
Population Mitochondria Different-Phenotype (%) [12]: 26%
Population Mitotic Cells (%) [12]: 53%
Population Normal (%) [12]: 96%
Population Pyknosed Nuclei (%) [12]: 6%
Total Cell Count [12]: 684
